RGS4 pot: potentiators or activators of RGS4 | HEK293 M3R/inducible RGS4, carbachol calcium flux Fluo4; active compounds read low | AID 463111 | B-score at 10 µM | actives 0.92% (n = 310,000);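 active means B-score of the integrated calcium signal more than 4 SD below the library mean, with starting fluorescence not abnormally high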;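 further: negative B-score means reduced calcium response which marks RGS4 activation or potentiation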
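Material: Inducible-RGS4 HEK293 cells carrying M3 receptor; also added: carbachol at ECmax as muscarinic agonist stimulus; incubation: compound preincubation 20 min at room temperature before agonist; signal: Fluo4-AM (2 µM) calcium-flux fluorescence, kinetic read; measure: integrated calcium ratio converted to B score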
MrgX1 antagonist: blocks BAM8-22 activation of human MrgX1 receptor. B-score at 10 µM. MRGX1-HEK293 calcium flux, Fluo-4, BAM8-22 antagonism; active compounds read low. Q96LB2. AID 588676. actives 1.3% (n = 310,000);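 active means calcium-response B-score plate-corrected more than 3 library SD below zero, starting fluorescence within 5 deviations, no agonist response on first addition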;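 further: peak minus trough fluorescence over baseline after final BAM8-22 challenge near maximal dose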
Target sequence (Q96LB2 whole entry, looked up): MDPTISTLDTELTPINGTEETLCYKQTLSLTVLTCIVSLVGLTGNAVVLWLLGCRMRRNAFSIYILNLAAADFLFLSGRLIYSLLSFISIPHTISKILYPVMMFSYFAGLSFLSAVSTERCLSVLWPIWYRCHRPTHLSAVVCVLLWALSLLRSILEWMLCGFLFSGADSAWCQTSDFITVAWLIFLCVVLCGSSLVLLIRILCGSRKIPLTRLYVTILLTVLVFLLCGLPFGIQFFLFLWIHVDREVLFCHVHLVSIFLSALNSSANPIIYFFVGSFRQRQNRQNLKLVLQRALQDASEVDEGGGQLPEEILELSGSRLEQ
RGS4 block: inhibitors of human RGS4 | P49798 | B-score at 10 µM | HEK293 M3R/RGS4 inducible, Fluo-4 calcium flux; active compounds read high; triggered by carbachol at its EC20 | actives 0.45% (n = 310,000);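 active means B-score, a plate-corrected calcium signal, over three deviations above library mean, with baseline fluorescence within five deviations of library mean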;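 further: RGS4 expression induced by doxycycline in cells with stable M3 receptor; B-score is computed from the integrated fluorescence ratio over baseline after carbachol; higher B-score means a larger calcium signal and so more RGS4 inhibition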
Target sequence (P49798 whole entry, looked up): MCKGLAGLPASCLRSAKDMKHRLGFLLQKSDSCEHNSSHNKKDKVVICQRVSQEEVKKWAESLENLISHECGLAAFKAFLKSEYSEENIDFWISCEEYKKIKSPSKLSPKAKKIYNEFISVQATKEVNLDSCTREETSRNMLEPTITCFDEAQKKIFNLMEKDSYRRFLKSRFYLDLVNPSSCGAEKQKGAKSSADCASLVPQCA
MrgX1 PAM: human MrgX1 positive allosteric modulation, primary screen; Q96LB2; actives 0.63% (n = 310,000); MrgX1-HEK293, Fluo-4 calcium flux, FDSS; active compounds read high; AID 588675; B-score at 10 µM;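 active means plate-corrected calcium response at least 3 library SD above typical, normal starting fluorescence, not activating the receptor alone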;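 further: compound read alongside a low EC10 to EC30 dose of BAM8-22 agonist; peak minus trough fluorescence over baseline measured at the second addition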
MrgX1 agonist: human MrgX1 receptor agonism, primary screen | Q96LB2 | MrgX1-HEK293 cells, Fluo-4 calcium fluorescence, agonist mode; active compounds read high | B-score at 10 µM | actives 0.44% (n = 310,000) | AID 588627;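 active means calcium response B-score plate-corrected fluorescence ratio at least 3 library SD, with starting fluorescence B-score inside 5 SD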
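Material: MrgX1-expressing HEK293 cells; input: 15,000 cells per well; doses: test compound given as first of three sequential additions; schedule: overnight plating before 1 h dye loading; technique: Fluo-4 NW calcium-flux fluorescence, kinetic read; evaluation: baseline-normalised fluorescence change ratio, B-scored; control set: plate-wise positive and negative controls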
MrgX1 PAM conf: human MrgX1 positive allosteric modulation, re-confirmation; shares compounds with MrgX1 PAM; MrgX1-HEK293, Fluo-4 calcium fluorescence, FDSS; activation (ratio percentage), % at 10 µM; actives 13% (n = 1,200); AID 602413;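 active means ratio at least 3 SD above the weak peptide control, stable starting fluorescence, no direct agonism earlier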;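 further: compound followed by low BAM8-22 agonist challenge near EC20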
MrgX1 antag conf: confirmation of human MrgX1 receptor antagonists. shares compounds with MrgX1 antagonist. MrgX1-HEK293, BAM8-22 calcium flux, Fluo-4; active compounds read low. remaining BAM8-22 calcium response % of control (active compounds read low), % at 10 µM. actives 19% (n = 2,300);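 active means remaining agonist calcium response no higher than 100% minus 3 SD of agonist-only control wells, with starting fluorescence near control levels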;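 further: agonist BAM8-22 given at a near maximal EC90 to ECmax level; peak minus minimum fluorescence divided by baseline after agonist addition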
HEK293 Ca flux: MrgX1 antagonist counter-screen hit in parental HEK293 cells; shares compounds with MrgX1 antagonist; Fluo-4 calcium fluorescence, FDSS; fluorescence ratio F(max-min)/F0 at 10 µM; actives 2% (n = 4,000);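 active means duplicate-averaged calcium fluorescence ratio at least three times the standard deviation of buffer wells, a nonspecific response in parental cells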
HEK293 Ca counter: activity in parental HEK293 cells without MrgX1 | shares compounds with MrgX1 antagonist | parental HEK293 calcium flux, Fluo-4 fluorescence ratio; active compounds read high | fluorescence ratio F(max-min)/F0 at 10 µM | actives 0.4% (n = 4,000) | AID 624114;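 active means calcium fluorescence ratio, averaged over duplicates, at least 3 SD of the buffer-well ratio, meaning a nonspecific response in receptor-free cells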;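 further: untransfected parental HEK293 lacking MrgX1 used as counterscreen for MrgX1 allosteric activators; fluorescence change taken during the second addition on a kinetic imager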
HEK293 Ca cntr2: activity in parental HEK293 cells lacking MrgX1 receptor; shares compounds with MrgX1 antagonist; Fluo-4 calcium fluorescence (FDSS); active compounds read high; fluorescence ratio F(max-min)/F0 at 10 µM; actives 8.7% (n = 4,000);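 active means calcium fluorescence ratio at least three times the spread of buffer wells, meaning a non-specific response in parental cells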
* marks the source's active call; other numbers are inactive results. Rows were chosen to be rich in hits. Some 3.5% of all compounds tested hit in one or more screens of this group.

How did CCOC(=O)Cc1csc(NC(=O)c2cc3ccccc3o2)n1 do in these assays?
RGS4 pot: inactive; MrgX1 antagonist: inactive; RGS4 block: inactive; MrgX1 PAM: 6.78*; MrgX1 agonist: inactive; MrgX1 PAM conf: inactive; HEK293 Ca flux: inactive; HEK293 Ca counter: inactive; HEK293 Ca cntr2: inactive

What do the screens show for `Nc1nc(NCCOCCO)nc(NCC2CCCO2)c1[N+](=O)[O-]` (stereo not drawn)?
RGS4 pot: inactive; MrgX1 antagonist: inactive; RGS4 block: inactive; MrgX1 PAM: inactive; MrgX1 agonist: inactive

Results for COC(=O)/C=C1\SC(N)=NC1=O ?
RGS4 pot: inactive; MrgX1 antagonist: inactive; RGS4 block: inactive; MrgX1 PAM: inactive; MrgX1 agonist: inactive

Results for Cn1ncc(Br)c1C(=O)NC12CC3CC(CC(C3)C1)C2 ?
RGS4 pot: inactive; MrgX1 antagonist: inactive; RGS4 block: inactive; MrgX1 PAM: 8.64*; MrgX1 agonist: inactive; MrgX1 PAM conf: inactive; HEK293 Ca flux: inactive; HEK293 Ca counter: inactive; HEK293 Ca cntr2: inactive

What do the screens show for `OCc1nc2ccccc2n1Cc1c(F)cccc1Cl`?
RGS4 pot: inactive; MrgX1 antagonist: inactive; RGS4 block: inactive; MrgX1 PAM: inactive; MrgX1 agonist: inactive

Results for Cn1c(=O)c2c(nc(N3CCCCCC3)n2CCSc2nc3ccccc3o2)n(C)c1=O ?
RGS4 pot: inactive; MrgX1 antagonist: inactive; RGS4 block: inactive; MrgX1 PAM: 7.12*; MrgX1 agonist: inactive; MrgX1 PAM conf: inactive; HEK293 Ca flux: inactive; HEK293 Ca counter: inactive; HEK293 Ca cntr2: inactive

What do the screens show for `CCn1c(SCC(=O)N(C(C)C)C(C)C)nnc1-c1cc2ccccc2cc1O`?
RGS4 pot: inactive; MrgX1 antagonist: -6.18*; RGS4 block: inactive; MrgX1 PAM: inactive; MrgX1 agonist: inactive; MrgX1 antag conf: inactive; HEK293 Ca flux: inactive; HEK293 Ca counter: inactive; HEK293 Ca cntr2: inactive

What do the screens show for `O=[N+]([O-])c1cccc(S(=O)(=O)Nc2ccc(-c3ccc(N4CCCC4)nn3)cc2)c1`?
RGS4 pot: inactive; MrgX1 antagonist: inactive; RGS4 block: inactive; MrgX1 PAM: inactive; MrgX1 agonist: inactive

How did CCCCCCn1c(N2CCCC2)nc2c1c(=O)n(C)c(=O)n2C do in these assays?
RGS4 pot: inactive; MrgX1 antagonist: inactive; RGS4 block: inactive; MrgX1 PAM: 7.72*; MrgX1 agonist: inactive; MrgX1 PAM conf: inactive; HEK293 Ca flux: inactive; HEK293 Ca counter: inactive; HEK293 Ca cntr2: inactive

How did Nc1ccc2c(c1)Oc1ccccc1C=C2 do in these assays?
RGS4 pot: inactive; MrgX1 antagonist: inactive; RGS4 block: inactive; MrgX1 PAM: 12.2*; MrgX1 agonist: inactive; MrgX1 PAM conf: inactive; HEK293 Ca flux: inactive; HEK293 Ca counter: inactive; HEK293 Ca cntr2: 45.5*

What do the screens show for `CCOC(=O)c1c(-c2ccc(C)cc2)csc1NC(=O)C1CCCO1` (stereo not drawn)?
RGS4 pot: inactive; MrgX1 antagonist: inactive; RGS4 block: inactive; MrgX1 PAM: 12.7*; MrgX1 agonist: inactive; MrgX1 PAM conf: 19.1%*; HEK293 Ca flux: inactive; HEK293 Ca counter: inactive; HEK293 Ca cntr2: inactive

How did CCn1c(=S)[nH]c2cc(C(=O)OC)ccc2c1=O do in these assays?
RGS4 pot: inactive; MrgX1 antagonist: inactive; RGS4 block: inactive; MrgX1 PAM: 8.08*; MrgX1 agonist: inactive; MrgX1 PAM conf: inactive; HEK293 Ca flux: inactive; HEK293 Ca counter: inactive; HEK293 Ca cntr2: inactive

How did COc1cccc(NC(=O)CSc2ccc3nnc(CCNC(=O)c4ccccc4)n3n2)c1 do in these assays?
RGS4 pot: inactive; MrgX1 antagonist: inactive; RGS4 block: inactive; MrgX1 PAM: inactive; MrgX1 agonist: inactive

How did COCCN(C(=S)Nc1cc(C)cc(C)c1)C(C)c1ccco1 (stereo not drawn) do in these assays?
RGS4 pot: inactive; MrgX1 antagonist: inactive; RGS4 block: inactive; MrgX1 PAM: 8.25*; MrgX1 agonist: inactive; MrgX1 PAM conf: inactive; HEK293 Ca flux: inactive; HEK293 Ca counter: inactive; HEK293 Ca cntr2: inactive

Results for O=C(COc1cccc(C(F)(F)F)c1)NCC(c1ccco1)N1CCCCC1 (stereo not drawn) ?
RGS4 pot: inactive; MrgX1 antagonist: inactive; RGS4 block: inactive; MrgX1 PAM: inactive; MrgX1 agonist: inactive

What do the screens show for `CC(C)NC(=O)CSc1nnc(-c2ccncc2)n1-c1ccccc1`?
RGS4 pot: inactive; MrgX1 antagonist: inactive; RGS4 block: inactive; MrgX1 PAM: inactive; MrgX1 agonist: inactive

What do the screens show for `Cn1nc(C(F)(F)F)c(-c2ccc(Br)cc2)c1NC(=O)Nc1ccc(F)cc1F`?
RGS4 pot: inactive; MrgX1 antagonist: inactive; RGS4 block: inactive; MrgX1 PAM: inactive; MrgX1 agonist: inactive

What do the screens show for `Cc1sc2ncnc(N3CCC(C)CC3)c2c1C`?
RGS4 pot: inactive; MrgX1 antagonist: inactive; RGS4 block: inactive; MrgX1 PAM: 17.7*; MrgX1 agonist: inactive; MrgX1 PAM conf: 4.3%*; HEK293 Ca flux: inactive; HEK293 Ca counter: inactive; HEK293 Ca cntr2: inactive

Results for CCOc1ccc(N(CC(=O)N2CCCCCC2)S(C)(=O)=O)cc1 ?
RGS4 pot: inactive; MrgX1 antagonist: inactive; RGS4 block: inactive; MrgX1 PAM: inactive; MrgX1 agonist: inactive

Results for C#CCOCCOCCOCCNc1nc(N2CCN(C(=O)CCCCCCCCCCNC(=O)[C@@H](CCSC)n3cc(CCO)nn3)CC2)nc(N2CCN(C(=O)CCCCCCCCCCNC(=O)[C@H](CCCN=C(N)N)n3cc(C[C@@H](C)CC)nn3)CC2)n1 ?
MrgX1 antagonist: inactive; MrgX1 PAM: inactive; MrgX1 agonist: inactive

What do the screens show for `COc1ccc(C2C3=C(CCCC3=O)Nc3ccc4ncccc4c32)cc1OC` (stereo not drawn)?
RGS4 pot: inactive; MrgX1 antagonist: -4.67*; RGS4 block: inactive; MrgX1 PAM: inactive; MrgX1 agonist: inactive; MrgX1 antag conf: inactive; HEK293 Ca flux: inactive; HEK293 Ca counter: inactive; HEK293 Ca cntr2: inactive

How did CC1CCc2c(C(=O)Nc3ccccn3)csc2C1 (stereo not drawn) do in these assays?
RGS4 pot: inactive; MrgX1 antagonist: inactive; RGS4 block: inactive; MrgX1 PAM: 8.28*; MrgX1 agonist: inactive; MrgX1 PAM conf: inactive; HEK293 Ca flux: inactive; HEK293 Ca counter: inactive; HEK293 Ca cntr2: inactive

Screening results: PubChem BioAssay, Johns Hopkins Ion Channel Center
